# Laboratory results as given in ChEMBL document CHEMBL1255400, “Fasting increases tobramycin oral absorption in mice” (Antimicrob Agents Chemother, 2010).
# Legend:
# Format in all cases: ADME, organism-based
# [1] = Oral bioavailability in normally fed BALB/c mouse at 50 mg/kg, po; details: in vivo
# How it was run: (§1)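 Male BALB/c mice, 6-8 weeks (25-30 g), fed or food-deprived 15 h with water available; tobramycin in physiologic solution given by gavage (50 mg/kg), or 10 mg/kg iv (tail vein) or im (hind leg) in fed mice. Groups of 3 per time point; submandibular blood at 0-180 min; plasma tobramycin by homogeneous enzyme immunoassay; noncompartmental PK analysis.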
# [2] = Tmax in 15 hrs fasted BALB/c mouse at 50 mg/kg, po; parameters: dose 50 mg/kg, route oral; details: in vivo; how it was run: as §1
# [3] = AUC (0 to infinity) in normally fed BALB/c mouse at 10 mg/kg, im; parameters: time infinity, dose 10 mg/kg, route intramuscular; details: plasma; how it was run: as §1
# [4] = Cmax in 15 hrs fasted BALB/c mouse at 50 mg/kg, po; parameters: dose 50 mg/kg, route oral; details: in vivo; how it was run: as §1
# [5] = AUClast in normally fed BALB/c mouse at 50 mg/kg, po; parameters: time 0 - last, dose 50 mg/kg, route oral; details: plasma; how it was run: as §1
# [6] = AUClast in 15 hrs fasted BALB/c mouse at 50 mg/kg, po; parameters: time 0 - last, dose 50 mg/kg, route oral; details: plasma; how it was run: as §1
# [7] = AUClast in normally fed BALB/c mouse at 10 mg/kg, iv; parameters: time 0 - last, dose 10 mg/kg, route intravenous; details: plasma; how it was run: as §1
# [8] = Cmax in normally fed BALB/c mouse at 10 mg/kg, iv; parameters: dose 10 mg/kg, route intravenous; details: in vivo; how it was run: as §1
# [9] = Half life in 15 hrs fasted BALB/c mouse at 50 mg/kg, po; parameters: dose 50 mg/kg, route oral; details: in vivo; how it was run: as §1
# [10] = AUC (0 to infinity) in normally fed BALB/c mouse at 10 mg/kg, iv; parameters: time infinity, dose 10 mg/kg, route intravenous; details: plasma; how it was run: as §1
# [11] = Half life in normally fed BALB/c mouse at 10 mg/kg, iv; parameters: dose 10 mg/kg, route intravenous; details: in vivo; how it was run: as §1
# [12] = AUC (0 to infinity) in 15 hrs fasted BALB/c mouse at 50 mg/kg, po; parameters: time infinity, dose 50 mg/kg, route oral; details: plasma; how it was run: as §1
# [13] = AUC (0 to infinity) in normally fed BALB/c mouse at 50 mg/kg, po; parameters: time infinity, dose 50 mg/kg, route oral; details: plasma; how it was run: as §1
# [14] = Tmax in normally fed BALB/c mouse at 50 mg/kg, po; parameters: dose 50 mg/kg, route oral; details: in vivo; how it was run: as §1
# [15] = Tmax in normally fed BALB/c mouse at 10 mg/kg, im; parameters: dose 10 mg/kg, route intramuscular; details: in vivo; how it was run: as §1
# [16] = Cmax in normally fed BALB/c mouse at 50 mg/kg, po; parameters: dose 50 mg/kg, route oral; details: in vivo; how it was run: as §1
# [17] = AUClast in normally fed BALB/c mouse at 10 mg/kg, im; parameters: time 0 - last, dose 10 mg/kg, route intramuscular; details: plasma; how it was run: as §1
# [18] = Half life in normally fed BALB/c mouse at 10 mg/kg, im; parameters: dose 10 mg/kg, route intramuscular; details: in vivo; how it was run: as §1
# [19] = Tmax in normally fed BALB/c mouse at 10 mg/kg, iv; parameters: dose 10 mg/kg, route intravenous; details: in vivo; how it was run: as §1
# Mus musculus = assay: Oral bioavailability in normally fed BALB/c mouse at 10 mg/kg, iv; details: in vivo; how it was run: as §1
# [20] = Half life in normally fed BALB/c mouse at 50 mg/kg, po; parameters: dose 50 mg/kg, route oral; details: in vivo; how it was run: as §1
# [21] = Cmax in normally fed BALB/c mouse at 10 mg/kg, im; parameters: dose 10 mg/kg, route intramuscular; details: in vivo; how it was run: as §1
# [22] = Oral bioavailability in normally fed BALB/c mouse at 10 mg/kg, im; details: in vivo, intramuscular; how it was run: as §1
# [23] = Oral bioavailability in 15 hrs fasted BALB/c mouse at 50 mg/kg, po; details: in vivo; how it was run: as §1
structure (smiles),measurement,setting,value
NC[C@H]1O[C@H](O[C@H]2[C@H](O)[C@@H](O[C@H]3O[C@H](CO)[C@@H](O)[C@H](N)[C@H]3O)[C@H](N)C[C@@H]2N)[C@H](N)C[C@@H]1O [TOBRAMYCIN],bioavailability,[1],0.48%
same,Tmax,[2],15 min
same,AUC(0-inf),[3],11100 ng·h/mL
same,Cmax,[4],7800 ng/mL
same,AUC(0-t),[5],274 ng·h/mL
same,AUC(0-t),[6],7060 ng·h/mL
same,AUC(0-t),[7],11400 ng·h/mL
same,Cmax,[8],35300 ng/mL
same,half-life,[9],22 min
same,AUC(0-inf),[10],11500 ng·h/mL
same,half-life,[11],20.3 min
same,AUC(0-inf),[12],7300 ng·h/mL
same,AUC(0-inf),[13],316 ng·h/mL
same,Tmax,[14],15 min
same,Tmax,[15],15 min
same,Cmax,[16],330 ng/mL
same,AUC(0-t),[17],11000 ng·h/mL
same,half-life,[18],17.7 min
same,Tmax,[19],5 min
same,F,Mus musculus,100%
same,half-life,[20],41.6 min
same,Cmax,[21],16500 ng/mL
same,bioavailability,[22],96.5%
same,bioavailability,[23],12.4%
